ChEMBL document CHEMBL1909523, “2,6-Bis-arylmethyloxy-5-hydroxychromones with antiviral activity against both hepatitis C virus (HCV) and SARS-associated coronavirus (SCV)” (Eur J Med Chem, 2011)
Activity calls are given as the source filed them. No cut-off for these calls is given here.

How the values were obtained:
[1] = tested on: Hepatitis C virus; experiment: Inhibition of HCV genotype 1b NS5B cdelta21 RNA polymerase using [alpha32p]GTP after 30 mins by microbeta scintillation counting; settings: Hepatitis C virus subtype 1b
[2] = tested on: HS27; experiment: Cytotoxicity against human HS27 cells after 24 hrs by MTT assay; format: cell-based; settings: hs27, 24 h
Summary of the method: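 Normal human fibroblast HS27 cells, 5 × 10^3/well in DMEM, grown 1 day (37 °C, 5% CO2), then given compounds at 0.1, 0.5, 1, 5, 10 and 50 µM (from DMSO) for 24 h; MTT viability read-out; triplicates, repeated three times. Value is the concentration reducing proliferation by 50%.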

[3] = Inhibition of NTPase activity of SCV NTPase/helicase after 5 mins by FRET assay; set-up: species or system Severe acute respiratory syndrome-related coronavirus
[4] = Inhibition of helicase activity of SCV NTPase/helicase assessed as inhibition of ds-DNA unwinding after 5 mins by FRET assay; set-up: species or system Severe acute respiratory syndrome-related coronavirus
Summary of the method: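 FRET unwinding: helicase solution (150 nM, 20 mM HEPES pH 7.4) preincubated 5 min at rt with compound. Started with 5× mix (5 mM MgCl2, 45 mM ATP, 25 mM DTT, 100 nM substrate): 25-bp TAMRA/fluorescein dsDNA with 20-dT 5′ overhang. Run 2 min at 37 °C, stopped with EDTA plus unlabelled trap oligomer; ex 485/em 535 nm. Value is 50% inhibition concentration.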

[5] = tested on: Hepatitis C virus; experiment: Antiviral activity against HCV genotype 1 infected in human Huh7 cells assessed as reduction of viral replication after 4 days by luciferase reporter gene assay; format: functional, organism-based, Hepacivirus hominis; settings: genotype 1, Huh-7, 96 h
Summary of the method: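 Subgenomic genotype 1 replicon (luc-ubi-neo) Huh-5-2 cells, 5 × 10^3/well, in DMEM with 500 µg/mL G418 for 24 h at 37 °C, 5% CO2; medium refreshed with G418, compounds added from DMSO stock; 4 days at 37 °C; luciferase read-out. Value is the concentration inhibiting HCV RNA replication by 50%.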

Compound	inhibition [1]	Activity [2]	IC50 [3]	IC50 [4]	EC50 [5]
O=c1cc(OCc2ccc(Cl)cc2)oc2ccc(OCc3cccc(Cl)c3)c(O)c12	inactive	> 50 µM	28 µM	53 µM	24 µM
O=c1cc(OCc2cc(Cl)cc(Cl)c2)oc2ccc(OCc3cccc(Cl)c3)c(O)c12	inactive	> 50 µM	> 50 µM	> 50 µM	1 µM
O=c1cc(OCc2ccccc2)oc2ccc(OCc3cccc(Cl)c3)c(O)c12	inactive	> 50 µM	> 50 µM	> 50 µM	> 50 µM
O=c1cc(OCc2ccc(I)cc2)oc2ccc(OCc3cccc(Cl)c3)c(O)c12	inactive	> 50 µM	23 µM	31 µM	3 µM
N#Cc1cccc(COc2cc(O)c3c(=O)c(O)c(-c4ccccc4)oc3c2)c1	–	> 50 µM	> 50 µM	> 50 µM	–
O=C(O)/C(O)=C/C(=O)c1cccc(NCc2ccc(Cl)cc2)c1	–	> 50 µM	> 50 µM	–	0.8 µM
O=c1c(OCc2cccc([N+](=O)[O-])c2)c(-c2ccccc2)oc2cc(O)cc(O)c12	–	> 50 µM	> 50 µM	> 50 µM	–
O=c1cc(OCc2cccc(Cl)c2)oc2ccc(OCc3cccc(Cl)c3)c(O)c12	inactive	> 50 µM	10 µM	40 µM	17 µM
O=c1cc(OCc2cccc(I)c2)oc2ccc(OCc3cccc(Cl)c3)c(O)c12	inactive	> 50 µM	4 µM	11 µM	4 µM
N#Cc1cccc(COc2cc(=O)c3c(O)c(OCc4cccc(Cl)c4)ccc3o2)c1	inactive	> 50 µM	37 µM	> 50 µM	17 µM
